Results from ChEMBL document CHEMBL1275448, “Identification of a novel multidrug efflux pump of Mycobacterium tuberculosis” (2008).
In brackets after ≈: the same amount, converted by molar mass.

Assays:
[1] = system: Mycobacterium tuberculosis; assay: Antimicrobial activity against wild-type Mycobacterium bovis BCG by microplate Alamar blue assay; format: functional; conditions: variant bovis BCG
In short: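 Whole-cell M. bovis BCG (Institut Pasteur) MABA; mutants carried IS1096::Km insertions. Growth was in Middlebrook 7H9 with 0.2% glycerol, 0.05% Tween 80 and 10% OADC. Final drug ranges: ampicillin 62.5–2,000 μg/ml, vancomycin 1.25–40 μg/ml, streptomycin 0.25–8 μg/ml, chloramphenicol 4–128 μg/ml, tetracycline 0.5–16 μg/ml. MIC was the lowest concentration cutting viability ≥90%, read by fluorescence (ex 530/em 590 nm, room temperature).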

[2] = system: Mycobacterium tuberculosis; assay: Resistance factor, ratio of MIC for Mycobacterium bovis BCG ML1034 to MIC for wild-type Mycobacterium bovis BCG; format: functional, variant bovis BCG
In short: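 Resistance factor is the MABA MIC for BCG mutant ML1034 divided by the MIC for wild-type BCG. Both MICs were taken as ≥90% viability reduction, read by fluorescence (ex 530/em 590 nm).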

What does the source list for `CC1(C)S[C@@H]2[C@H](NC(=O)[C@H](N)c3ccccc3)C(=O)N2[C@H]1C(=O)O` [AMPICILLIN]?
MIC [1]: 62.5 µg/mL (≈ 179 µM); Ratio [2]: 32

For `CN(C)[C@@H]1C(O)=C(C(N)=O)C(=O)[C@@]2(O)C(O)=C3C(=O)c4c(O)cccc4[C@@](C)(O)[C@H]3C[C@@H]12` [TETRACYCLINE], which MIC [1] is on record?
The MIC was 2 µg/mL (≈ 4.5 µM).

What about the Ratio [2] of the same compound?
The Ratio was greater than 8.

For `CN[C@@H]1[C@H](O[C@H]2[C@H](O[C@H]3[C@H](O)[C@@H](O)[C@H](N=C(N)N)[C@@H](O)[C@@H]3N=C(N)N)O[C@@H](C)[C@]2(O)C=O)O[C@@H](CO)[C@H](O)[C@H]1O` [STREPTOMYCIN], which MIC [1] is on record?
Its MIC is 0.5 µg/mL (≈ 0.86 µM).

What about the Ratio [2] of the same compound?
The Ratio was 32.

Which MIC [1] does the source give for `O=C(N[C@H](CO)[C@H](O)c1ccc([N+](=O)[O-])cc1)C(Cl)Cl` [CHLORAMPHENICOL] here?
Its MIC is 8 µg/mL (≈ 24.8 µM).

And the Ratio [2]?
The Ratio was 64.

Which results are given for `CN[C@H](CC(C)C)C(=O)N[C@H]1C(=O)N[C@@H](CC(N)=O)C(=O)N[C@H]2C(=O)N[C@H]3C(=O)N[C@H](C(=O)N[C@H](C(=O)O)c4cc(O)cc(O)c4-c4cc3ccc4O)[C@H](O)c3ccc(c(Cl)c3)Oc3cc2cc(c3O[C@@H]2O[C@H](CO)[C@@H](O)[C@H](O)[C@H]2O[C@H]2C[C@](C)(N)[C@H](O)[C@H](C)O2)Oc2ccc(cc2Cl)[C@H]1O` [VANCOMYCIN]?
MIC [1]: 5 µg/mL (≈ 3.45 µM); Ratio [2]: 4
